Article PMC5092235 (Journal of medicinal chemistry, 2016)

Legend:
[1] = Caco-2 membrane permeability studies; assay type: in vitro ADME; details: for cellular permeability: Caco-2 cells; for efflux ratio: human, Caco-2
[2] = Pharmacokinetic studies in mice; assay type: in vivo, mouse; details: 24 h experiments (31: 8 h experiment); for Clobs: mice; for half-life: female, C57BL/6, mouse, plasma, T1/2, mice
[3] = system: panel of kinases; assay: Kinase profiling; assay type: biochemical
[4] = system: MLL-AF9 transformed murine bone marrow cells; assay: MTT cell viability assay in MLL-AF9 transformed murine bone marrow cells; assay type: cell-based; details: for SI, selectivity index: ratio of GI50 values measured in HM-2 cells (control cell line) and MLL-AF9 transformed cells; for GI50: read-out: GI50 MLL-AF9, MTT cell viability assay, 7 days of treatment
[5] = system: panel of GPCRs; assay: GPCR profiling
[6] = system: HL-60 cells; assay: MTT cell viability assay in HL-60 control cell line; assay type: cell-based, human; details: up to 6 μM, 7 days
Method in brief: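 MTT viability over 7 days at 37 °C. Cells were grown in RPMI-1640 with 10% FBS, penicillin/streptomycin and NEAA, then seeded at 2 × 10^5/mL (HL-60) or 1 × 10^5/mL (MV4;11, MOLM-13). They were treated with test compound or 0.25% DMSO. On day 4 the medium was changed, viable cells were reset to the starting density, and compound was resupplied. Absorbance was read at 570 nm in quadruplicate, with runs repeated 2–3 times; mean and SD are reported.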

[7] = system: Hoxa9/Meis1 (HM-2) transformed murine bone marrow cells; assay: MTT cell viability assay in Hoxa9/Meis1; assay type: cell-based; details: up to 6 μM, 7 days
[8] = biological target: T1, menin (Homo sapiens, UniProt O00255); assay: Isothermal titration calorimetry, binding to menin
T1 sequence (O00255 1-610): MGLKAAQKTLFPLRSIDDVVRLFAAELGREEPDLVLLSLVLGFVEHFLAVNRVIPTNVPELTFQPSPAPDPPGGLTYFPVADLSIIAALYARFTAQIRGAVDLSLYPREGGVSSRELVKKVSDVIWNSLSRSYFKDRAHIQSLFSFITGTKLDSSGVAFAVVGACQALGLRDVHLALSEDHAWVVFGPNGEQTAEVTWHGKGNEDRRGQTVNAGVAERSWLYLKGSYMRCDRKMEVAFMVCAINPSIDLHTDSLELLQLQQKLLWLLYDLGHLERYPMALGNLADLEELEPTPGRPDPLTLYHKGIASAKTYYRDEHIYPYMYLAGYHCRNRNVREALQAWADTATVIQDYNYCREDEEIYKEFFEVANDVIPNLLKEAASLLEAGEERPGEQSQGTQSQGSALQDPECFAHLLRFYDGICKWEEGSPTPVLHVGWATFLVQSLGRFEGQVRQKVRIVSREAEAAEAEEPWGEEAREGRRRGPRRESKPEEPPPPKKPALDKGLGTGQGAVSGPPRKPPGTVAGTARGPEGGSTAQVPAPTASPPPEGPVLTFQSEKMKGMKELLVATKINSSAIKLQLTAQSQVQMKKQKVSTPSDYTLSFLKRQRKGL

[9] = system: MV4;11 tumors; assay: MV4; assay type: in vivo, mouse; details: 45 mg/kg, once daily via ip, 2 weeks
[10] = system: Hoxa9, Meis1 and Itgam expression in MLL-AF9 transformed BMCs; assay: qRT-PCR gene expression in MLL-AF9 transformed murine bone marrow cells; assay type: cell-based; details: 6 days of treatment
Method in brief: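 MLL-AF9-transformed murine bone marrow cells were treated for 6 days, and expression was then quantified by qRT-PCR. Itgam was normalised to 18S rRNA, and Hoxa9 and Meis1 to β-actin, each relative to DMSO-treated cells. Values are mean ± SD, n = 2.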

[11] = Phase II metabolism, detection of glucuronidation in blood plasma; assay type: in vivo, mouse; details: blood plasma after iv administration, 15 mg/kg
Method in brief: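 Test compound was given iv at 15 mg/kg to mice. Glucuronide was detected in blood plasma by LC–MS/MS in positive-ion MRM mode, following the same handling used for the pharmacokinetic study.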

N#Cc1cc2cc(CN3CCC(Nc4ncnc5sc(CC(F)(F)F)cc45)CC3)ccc2n1CC(O)CO (racemic) [3-(RS)]
cellular permeability [1]: poor cellular permeability

CO[C@@H](CO)Cn1c(C#N)cc2cc(CN3CCC(Nc4ncnc5sc(CC(F)(F)F)cc45)CC3)ccc21 [4-(R)]
efflux ratio [1]: > 20

N#Cc1cc2cc(CN3CCC(Nc4ncnc5sc(CC(F)(F)F)cc45)CC3)ccc2[nH]1 [Compound 1, 5-((4-((6-(2,2,2-Trifluoroethyl)thieno[2,3-d]pyrimidin-4-yl)-amino)piperidin-1-yl)methyl)-1H-indole-2-carbonitrile]
Clobs ([2]; iv, 15 mg/kg): 38.1 mL/min/kg | off-target activity on a panel of kinases [3]: did not show substantial off-target activity | SI, selectivity index [4]: < 6 | off-target activity on a panel of GPCRs [5]: did not show substantial off-target activity

N#Cc1cc2cc(CN3CCC(Nc4ncnc5sc(CC(F)(F)F)cc45)CC3)ccc2n1CC(N)=O [Compound 7, 2-(2-Cyano-5-((4-((6-(2,2,2-trifluoroethyl)thieno[2,3-d]-pyrimidin-4-yl)amino)piperidin-1-yl)methyl)-1H-indol-1-yl)-acetamide]
cellular permeability [1]: poor cellular permeability | efflux ratio [1]: > 90

Cc1c(CN2CCC(Nc3ncnc4sc(CC(F)(F)F)cc34)CC2)c(O)cc2[nH]c(C#N)cc12 [Compound 20, 6-Hydroxy-4-methyl-5-((4-((6-(2,2,2-trifluoroethyl)thieno-[2,3-d]pyrimidin-4-yl)amino)piperidin-1-yl)methyl)-1H-indole-2-carbonitrile]
Clobs ([2]; iv, 15 mg/kg): 44.1 mL/min/kg | GI50 [4]: < 200 nM | cellular permeability [1]: relatively high to moderate cellular permeability

COc1cc2[nH]c(C#N)cc2c(C)c1CN1CCC(Nc2ncnc3sc(CC(F)(F)F)cc23)CC1 [Compound 21, 6-Methoxy-4-methyl-5-((4-((6-(2,2,2-trifluoroethyl)thieno-[2,3-d]pyrimidin-4-yl)amino)piperidin-1-yl)methyl)-1H-indole-2-carbonitrile]
Clobs ([2]; iv, 15 mg/kg): 26.6 mL/min/kg | GI50 [4]: 100 nM | cellular permeability [1]: relatively high to moderate cellular permeability

Cc1c(CN2CCC(Nc3ncnc4sc(CC(F)(F)F)cc34)CC2)ccc2c1cc(C#N)n2CC(N)=O [Compound 25, 2-(2-Cyano-4-methyl-5-((4-((6-(2,2,2-trifluoroethyl)thieno-[2,3-d]pyrimidin-4-yl)amino)piperidin-1-yl)methyl)-1H-indol-1-yl)acetamide]
cellular permeability [1]: poor cellular permeability

N#Cc1cc2cc(CN3CCC(Nc4ncnc5sc(CC(F)(F)F)cc45)CC3)c(O)cc2n1Cc1cn[nH]c1 [Compound 27, 1-((1H-Pyrazol-4-yl)methyl)-6-hydroxy-5-((4-((6-(2,2,2-trifluoroethyl)thieno[2,3-d]pyrimidin-4-yl)amino)piperidin-1-yl)methyl)-1H-indole-2-carbonitrile]
effect on growth of control cell line HL-60 [6]: no effect | effect on growth of control cell line HM-2 [7]: no effect | half-life ([2]; iv, 15 mg/kg, iv, 15 mg/kg): ~1.6 h | half-life ([2]; po, 30 mg/kg, po, 30 mg/kg): 1.6 h | Clobs ([2]; iv, 15 mg/kg): 14.0 mL/min/kg | SI, selectivity index [4]: > 100 | ligand efficiency index (LE) [8]: 0.28 | reduction in the MV4;11 tumor volume [9]: about 80% | reduction of the body weight [9]: less than 10% | expression level of Itgam (differentiation marker) [10]: marked increase | phase II metabolism [11]: undergoes glucuronidation

COc1cc2c(cc(C#N)n2Cc2cn[nH]c2)c(C)c1CN1CCC(Nc2ncnc3sc(CC(F)(F)F)cc23)CC1 [Compound 31, 1-((1H-Pyrazol-4-yl)methyl)-6-methoxy-4-methyl-5-((4-((6-(2,2,2-trifluoroethyl)thieno[2,3-d]pyrimidin-4-yl)amino)-piperidin-1-yl)methyl)-1H-indole-2-carbonitrile]
Clobs ([2]; iv, 15 mg/kg): 15.0 mL/min/kg | GI50 [4]: < 200 nM
